The target of series [1] is T1, Mu-type opioid receptor (Homo sapiens, UniProt P35372). Description: Displacement of [3H]DAMGO from human mu opioid receptor expressed in HEK293 cell membranes after 2 hrs by liquid scintillation spectrometry. The method, boiled down:
(§1)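 Membranes from HEK-293 cells stably expressing human opioid receptors. Radioligands: [3H]DAMGO for MOR, [3H]diprenorphine for DOR, [3H]U69,593 for KOR. Competitor range 10^-12–10^-4 M, 120 min at 25°C, Tris-HCl buffer with 0.3% BSA. Unlabelled ligands defined nonspecific binding. Bound label collected on 0.3% polyethylenimine-presoaked filters and counted by liquid scintillation. Ki from IC50 via Cheng-Prusoff.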

For series [2], the target named is Delta-type opioid receptor (Homo sapiens, UniProt P41143). Description: Displacement of [3H]diprenorphine from human delta opioid receptor expressed in HEK293 cell membranes after 2 hrs by liquid scintillation spectrometry. (In a radioligand displacement assay an active substance lowers the binding of a labelled ligand.)
Sequence of Delta-type opioid receptor (P41143 whole entry): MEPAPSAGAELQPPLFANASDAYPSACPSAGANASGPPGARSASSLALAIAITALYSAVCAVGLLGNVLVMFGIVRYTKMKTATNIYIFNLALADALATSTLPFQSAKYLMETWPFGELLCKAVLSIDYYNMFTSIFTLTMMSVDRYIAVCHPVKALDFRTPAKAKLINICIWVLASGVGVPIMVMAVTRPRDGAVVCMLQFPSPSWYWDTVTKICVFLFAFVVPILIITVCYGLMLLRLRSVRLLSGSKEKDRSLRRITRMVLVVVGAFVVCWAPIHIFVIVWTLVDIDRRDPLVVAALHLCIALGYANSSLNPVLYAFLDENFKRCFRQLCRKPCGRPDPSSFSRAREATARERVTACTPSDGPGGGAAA
In series [3] the target is T2, Kappa-type opioid receptor (Homo sapiens, UniProt P41145). Briefly: Displacement of [3H]U69,593 from human kappa opioid receptor expressed in HEK293 cell membranes after 2 hrs by liquid scintillation spectrometry. The method, boiled down:
as §1

In series [4] the target is T2, Kappa-type opioid receptor. Briefly: Agonist activity at human kappa opioid receptor expressed in HEK293 assessed as inhibition forskolin-induced cAMP accumulation at 0.00001 to 100 uM after 15 mins by cAMP EIA relative to control. The format is functional, cell-based. The method, boiled down:
(§2)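 Whole HEK-293 cells stably expressing human KOR or MOR, in serum-free medium with 0.5 mM IBMX. Cells exposed 15 min at 37°C to 10 µM forskolin, with or without test agent. KOR co-treatment run: U50,488 1 pM–100 µM with or without 1 µM test agent. cAMP measured by enzyme immunoassay.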

Series [5] is described as follows: Drug metabolism in mouse serum assessed as compound hydrolysis after 1 hr by RP-HPLC analysis. The format is ADME, cell-free. The note with it: read-out: Drug metabolism. The method, boiled down:
(§3)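 Peptides incubated in mouse serum at 37°C for up to 4 h and sampled over time. Enzymatic activity stopped with cold acetonitrile, then centrifuged. Intact peptide in the supernatant quantified by reversed-phase HPLC, with ESI-MS analysis.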

For series [6], the target named is T2, Kappa-type opioid receptor. Description: Agonist activity at human kappa opioid receptor expressed in HEK293 assessed as inhibition forskolin-induced cAMP accumulation after 15 mins by EIA. The format is functional, cell-based. The method, boiled down:
as §2
Background: cAMP levels reflect the balance of adenylyl cyclase and phosphodiesterase activity.

The target in series [7] is T2, Kappa-type opioid receptor. Description: Agonist activity at human kappa opioid receptor expressed in HEK293 assessed as inhibition forskolin-induced cAMP accumulation at 1 uM after 15 mins in presence of U50,488 by EIA. The format is functional, cell-based. The method, boiled down: as §2
For series [8], the system named is Mus musculus. Briefly: Antinociceptive activity in CD1 mouse assessed as increase in latency to response at 20 mg/kg, ip measured at 15 mins post dose by tail immersion test relative to control. The format is functional. The method, boiled down: (§4)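 Mouse warm-water tail immersion at 52 ± 0.5 °C. Control withdrawal latency recorded before dosing; only mice responding within 5 s were used. Vehicle or compound given ip at 10 or 20 mg/kg. Where stated, norBNI 10 mg/kg given 30 min before compound. Test latency taken with 10 s cutoff. MPE% = 100 × (TL − CL)/(10 − CL); n = 6.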

Series [9] relates to Mus musculus. Briefly: Antinociceptive activity in CD1 mouse assessed as increase in latency to response at 20 mg/kg, ip measured at 30 mins post dose by tail immersion test relative to control. The format is functional. The method, boiled down: as §4
Series [10] concerns Mus musculus. Description: Antinociceptive activity in CD1 mouse assessed as increase in latency to response at 10 mg/kg, ip measured at 15 mins post dose by tail immersion test. The format is functional, organism-based. The method, boiled down:
as §4

The test system of series [11] is Mus musculus. Briefly: Antinociceptive activity in CD1 mouse assessed as increase in latency to response at 20 mg/kg, ip measured at 15 mins post dose in presence of KOR antagonist nor-BNI by tail immersion test. The format is functional, organism-based. The method, boiled down: as §4
Series [12] in a line: Drug metabolism in mouse serum assessed as compound hydrolysis after 4 hrs by RP-HPLC analysis. The format is ADME, cell-free. The note with it: read-out: Drug metabolism. The method, boiled down:
as §3

The target of series [13] is T1, Mu-type opioid receptor. Briefly: Agonist activity at human mu opioid receptor expressed in HEK293 assessed as inhibition forskolin-induced cAMP accumulation at 0.00001 to 100 uM after 15 mins by EIA relative to control. The format is functional, cell-based. The method, boiled down:
as §2

The target in series [14] is T1, Mu-type opioid receptor. Description: Agonist activity at human mu opioid receptor expressed in HEK293 assessed as inhibition forskolin-induced cAMP accumulation after 15 mins by EIA. The format is functional, cell-based. The method, boiled down: as §2

Results on five compounds are retold here after ChEMBL document CHEMBL4145618, “Constraining Endomorphin-1 by β,α-Hybrid Dipeptide/Heterocycle Scaffolds: Identification of a Novel κ-Opioid Receptor Selective Partial Agonist” (J Med Chem, 2018).

Structures are written as SMILES. pIC50, pKi: −log10 of the molar value. Active and inactive are the calls of the source. Some results are limits rather than exact numbers.

Broadly, the pKi is −log10 of the Ki, conventionally taken in molar units. A low value points to a large Ki. As a reminder, the Emax is the size of the effect at its maximum, as opposed to the concentration needed. The term pIC50 denotes −log10 of the IC50, conventionally taken in molar units. A word on the inhibition: it is the percentage by which the read-out fell short of the control.

T1 sequence (P35372 whole entry): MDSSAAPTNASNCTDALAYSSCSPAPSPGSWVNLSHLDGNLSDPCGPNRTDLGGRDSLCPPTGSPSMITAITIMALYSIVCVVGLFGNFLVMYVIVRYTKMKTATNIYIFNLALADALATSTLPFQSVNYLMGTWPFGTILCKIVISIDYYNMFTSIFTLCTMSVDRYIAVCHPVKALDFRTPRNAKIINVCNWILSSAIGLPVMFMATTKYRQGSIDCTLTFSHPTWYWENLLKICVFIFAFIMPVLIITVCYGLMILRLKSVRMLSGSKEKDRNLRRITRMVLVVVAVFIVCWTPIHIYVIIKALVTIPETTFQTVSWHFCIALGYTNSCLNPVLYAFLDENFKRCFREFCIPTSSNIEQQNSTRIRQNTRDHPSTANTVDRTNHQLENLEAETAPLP
T2 sequence (P41145 whole entry): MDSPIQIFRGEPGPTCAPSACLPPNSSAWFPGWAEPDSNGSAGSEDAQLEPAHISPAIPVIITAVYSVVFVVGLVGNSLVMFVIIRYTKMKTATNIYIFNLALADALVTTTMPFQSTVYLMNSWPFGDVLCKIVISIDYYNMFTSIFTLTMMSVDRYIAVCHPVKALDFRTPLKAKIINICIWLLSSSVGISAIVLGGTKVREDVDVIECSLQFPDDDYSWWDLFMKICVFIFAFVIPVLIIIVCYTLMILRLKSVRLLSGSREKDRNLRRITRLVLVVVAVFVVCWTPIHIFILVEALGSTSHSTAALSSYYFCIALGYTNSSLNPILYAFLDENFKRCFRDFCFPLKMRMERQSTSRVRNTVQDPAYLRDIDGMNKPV

For `NC(=O)[C@H](Cc1ccccc1)NC(=O)[C@@H](Cc1c[nH]c2ccccc12)N1C(=O)O[C@@H](CNC(=O)[C@@H](N)Cc2ccc(O)cc2)C1=O`, the pKi (on Mu-type opioid receptor [1]; in [2]; in series [3]) was less than 4.00 each time.

For `NC(=O)[C@H](Cc1ccccc1)NC(=O)[C@H](Cc1c[nH]c2ccccc12)N1C(=O)O[C@H](CNC(=O)[C@@H](N)Cc2ccc(O)cc2)C1=O`, the pKi (on Mu-type opioid receptor [1]; in [2]; in [3]) was less than 4.00 throughout.

In the case of `NC(=O)[C@H](Cc1ccccc1)NC(=O)[C@H](Cc1c[nH]c2ccccc12)N1C(=O)O[C@@H](CNC(=O)[C@@H](N)Cc2ccc(O)cc2)C1=O`, in [4], the maximal response (Emax) came to 40%. Besides, the pKi at Mu-type opioid receptor [1] is less than 4.00; in series [2] it was less than 4.00; in [3] it was 8.01. In addition, the metabolised at 1 h in [5] is less than 5%. In addition, the pIC50 in series [6] was 9.66. For the same compound, the inhibition in [7] was 40%. Further, the MPE is given as 60% in the series on Mus musculus [8] and 42% in the series on Mus musculus [9]. The result in the series on Mus musculus [10] was Active. Moreover, in the series with Mus musculus [11], the outcome was inactive.

`NC(=O)[C@H](Cc1ccccc1)NC(=O)[C@@H](Cc1c[nH]c2ccccc12)N1C(=O)O[C@H](CNC(=O)[C@@H](N)Cc2ccc(O)cc2)C1=O`: the figures for the pKi (at Mu-type opioid receptor [1]; in series [2]; in series [3]) were 6.62, less than 4.00 and less than 4.00, respectively. Also, the metabolised at 4 h in [12] is less than 10%. Also, the maximal effect (Emax) on Mu-type opioid receptor [13] turned out to be 50%. The pIC50 at Mu-type opioid receptor [14] was 10.80.

On to `N[C@@H](Cc1ccc(O)cc1)C(=O)N1CCC[C@H]1C(=O)N[C@@H](Cc1c[nH]c2ccccc12)C(=O)N[C@@H](Cc1ccccc1)C(=O)O`, for which the Emax on Mu-type opioid receptor [13] was 53%.
